Screening results from PubChem BioAssay.
This is one part of a sample in which hits are shown more often than they occur.
S1P3 antagonist – antagonists of human S1P3 receptor. hit rate 0.27% among 170,000. inhibition, % at 4.98 µM. CHO S1P3 NFAT-BLA reporter, FRET fluorescence, antagonist mode. AID 485. Q99500;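 active means inhibition above the plate cutoff, the mean inhibition of test wells on that plate plus 3 SD, cut at about 28% in these data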;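 further: cells challenged with S1P at its EC80 of 0.8 µM; blue over green emission ratio from cleaved BLA substrate after 4 h stimulation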
S1P4 antag – human S1P4 receptor antagonism. hit rate 0.26% among 220,000. inhibition, % at 4.98 µM. AID 1510. S1P4-expressing cells, antagonist mode, reporter read-out. O95977; in the data active means inhibition above about 29%
L major viab – Leishmania major promastigote growth inhibition; Leishmania major promastigotes, resazurin fluorescence viability; inhibition, % at 10 µM; hit rate 9% among 200,000; in the data active means inhibition above about 50%;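 further: promastigotes grown with compound for 44 hours at 28 °C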
Mdm2 ligase inh – blocks human Mdm2 ubiquitin ligase activity | Q00987 | cell-based MDM2 ubiquitination luciferase reporter, 2 h; 0 = plate control, 100 = twice control, blank-subtracted | signal enhancement, % at 5 µM | hit rate 0.11% among 210,000 | AID 1230;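 active means signal enhancement of 30% or more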;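 further: luminescence tracks abundance of the self-degrading MDM2-luciferase fusion protein; higher signal means inhibition of MDM2 E3 ligase activity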
Target sequence (Q00987 whole entry, looked up, the tested form may be a part): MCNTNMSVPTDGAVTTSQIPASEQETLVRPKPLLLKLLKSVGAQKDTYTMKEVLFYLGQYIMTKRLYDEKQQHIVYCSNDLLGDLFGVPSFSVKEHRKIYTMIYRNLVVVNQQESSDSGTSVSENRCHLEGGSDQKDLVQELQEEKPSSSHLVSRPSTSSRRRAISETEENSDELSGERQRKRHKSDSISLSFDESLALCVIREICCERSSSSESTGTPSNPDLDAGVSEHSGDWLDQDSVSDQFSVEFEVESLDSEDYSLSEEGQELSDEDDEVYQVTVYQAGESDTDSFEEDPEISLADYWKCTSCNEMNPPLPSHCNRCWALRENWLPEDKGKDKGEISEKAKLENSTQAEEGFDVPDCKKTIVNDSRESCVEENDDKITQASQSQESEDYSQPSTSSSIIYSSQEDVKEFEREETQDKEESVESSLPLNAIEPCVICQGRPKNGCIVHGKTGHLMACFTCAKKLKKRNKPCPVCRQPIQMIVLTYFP
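Assay system: mammalian cells stably expressing self-ubiquitinating, self-degrading MDM2 E3–luciferase fusion. Quantity: 2000 cells in each well. Medium: DMEM culture medium. Compound dosing: single-point 5 µM. Timing: cell settling 4 h, compound treatment 2 h, both 37 °C. Technique: luciferase luminescence. Read-out basis: percent signal gain over controls, blank-subtracted. Benchmarks: plate controls and plate blanks.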
S1P4 ag – human S1P4 receptor agonism. O95977. S1P4-expressing cell line, agonist reporter assay. activation, % at 4.98 µM. hit rate 0.35% among 220,000; in the data active means activation above about 11%
Large screens that a line does not name were inactive.

Cc1cccc(CSCCNC(=O)c2ccc(CN3CCOCC3)cc2)c1	L major viab 85.8
OC(COC(c1ccc(Cl)cc1)c1ccc(Cl)cc1)CN1CCc2ccccc2C1 (configuration not stated)	none
Cc1nc(Nc2ccncc2)c2oc3ccccc3c2n1	none (no result: S1P3 antagonist)
COc1ccc(C=O)cc1OS(=O)(=O)c1ccccc1[N+](=O)[O-]	L major viab 90.4
CC1CC(CC(=O)NNc2nc(-c3ccccc3)cs2)C(=O)O1 (configuration not stated)	none
Cc1c(C(=O)O)cccc1-n1c(C)cc(/C=N/NC(=O)c2cc3ccccc3o2)c1C	L major viab 56
Cc1[nH]c2c([N+](=O)[O-])cccc2c1C	none (no result: L major viab)
CCOC(=O)C1(CC2CC2)CCN(Cc2cn(C)c3ccccc23)CC1	none
Cc1ccc2c(Cl)cc(Cl)c(OCC(=O)Nc3ccc(C)c(S(=O)(=O)N(C)C)c3)c2n1	L major viab 68
CC(=O)[C@@]1(O)C(C)CC2C3C=C(C)C4=Cc5c(cnn5-c5ccccc5)C[C@]4(C)C3C(O)C[C@@]21C (some centres not stated)	none (no result: L major viab, Mdm2 ligase inh)
CCOC(=O)c1c(NC(=O)C(=O)N/N=C/c2ccccc2O)sc2c1CCCCC2	L major viab 99
CCc1nnc(NC(=O)c2ccc3ccccc3n2)s1	L major viab 56
Cc1nc2cc(-c3cccc(F)c3)nn2c(C)c1CCC(=O)NC(C)CCc1ccco1 (configuration not stated)	L major viab 100
C=CC[n+]1c(/C=C2\C=Cc3cc(C)ccc3N2CC)ccc2ccccc21	L major viab 100.4
Cc1cc(O)ccc1N1C(=O)c2cccc3cc([N+](=O)[O-])cc(c23)C1=O	L major viab 88
CC(=O)Nc1ccc(NC(=O)c2cccc3c2-c2ccccc2C3=O)cc1	L major viab 78
O=C(OC1CCCCC1)c1ccc(NC(=O)c2ccco2)cc1	L major viab 75.2
Cc1cc(NC(=O)NN2CCOCC2)nn1-c1c(Cl)cc(Cl)cc1Cl	none (no result: L major viab)
CCC(=O)NC(=S)NNC(=O)c1ccc(NC(=O)c2ccccc2)cc1	L major viab 99.3
Cc1ccccc1OCCNc1cc(N2CCNCC2)ccc1[N+](=O)[O-]	L major viab 100
Cc1ccc(S(=O)(=O)c2c(N)n(/N=C/c3ccco3)c3nc4ccccc4nc23)cc1C	L major viab 79 (no result: Mdm2 ligase inh)
CC(c1ccccc1C(O)c1ccccc1)N(C)C (configuration not stated)	none (no result: S1P3 antagonist)
CN1CCN(CCCNC(=O)c2cc3c(=O)n(C)c4ccccc4c3s2)CC1	L major viab 98
S=C1NC2=C(CCC/C2=C\c2ccccc2)C(c2ccccc2)N1 (configuration not stated)	none
CC(c1ccco1)N(C(=O)c1ccccc1NS(=O)(=O)c1cc([N+](=O)[O-])ccc1Cl)c1ccccn1 (configuration not stated)	L major viab 51
Fc1ccc(CSc2ccc3nnc(-c4cccnc4)n3n2)cc1	L major viab 66
CCN(c1ccccc1)S(=O)(=O)c1ccc(OC)c(NC(=O)CNCCc2ccccc2)c1	L major viab 52
O=C(CCCc1cccs1)N1CCN(S(=O)(=O)c2ccccc2Br)CC1	none
Nc1nc(N)nc(-c2ccc(Oc3ccccc3)cc2)n1	none (no result: S1P3 antagonist)
O=C(Nc1cccn(Cc2cccc(F)c2)c1=O)NC1CCCCC1	L major viab 83
COc1ccc(S(=O)(=O)NCc2ccc(C(=O)N3CCc4ccccc4C3)cc2)cc1	none
C=CCOc1ccccc1CNCc1cccnc1	L major viab 87
O=C(NCCCn1ccnc1)c1nn2c(C(F)(F)F)cc(-c3ccc(Br)cc3)nc2c1Cl	L major viab 100
Clc1ccc(CSCCc2ccncc2)cc1	none (no result: S1P3 antagonist)
c1ccc(CN2CCOCCOCCOCC2)cc1	none (no result: L major viab)
Cc1[nH]c2ccccc2c1C(c1ccncc1)N1CCC(C)CC1 (configuration not stated)	none
COc1ccc(OCC(O)CN2CCN(c3ccccc3)CC2)cc1 (configuration not stated)	none
Cc1cccc(CC(=O)c2c[nH]c3ccccc23)c1	none (no result: L major viab)
Cc1occc(=O)c1OC(=O)Nc1ccccc1	none (no result: S1P3 antagonist)
CCCc1nnc(NC(=O)c2cn(CC)c3cc(N4CCN(C)CC4)c(F)cc3c2=O)s1	none (no result: L major viab)
CCCCC(c1nnnn1Cc1ccco1)N1CCN(C(=O)c2ccco2)CC1 (configuration not stated)	L major viab 59
